ChEMBL document CHEMBL1143122, “Novel analogs of D-e-MAPP and B13. Part 1: synthesis and evaluation as potential anticancer agents” (Bioorg Med Chem, 2008)

How the values were obtained:
[1] = system: TK-10; assay: Antiproliferative activity against human TK10 cells after 48 hrs; type: functional; conditions: TK-10, 48 h
Summary of the method: (§1)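 NCI 60-cell-line screen. Lines grown in RPMI 1640 with 5% fetal bovine serum and 2 mM L-glutamine, plated at 5,000–40,000 cells/well according to doubling time, left 24 h at 37 °C in 5% CO2. Drug stocks in DMSO at 400-fold the top final concentration. Five 10-fold dilutions, 10−4 to 10−8 M, incubated 48 h. Growth read spectrophotometrically as net protein; GI50 taken as 50% reduction.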

[2] = system: CAKI-1; assay: Antiproliferative activity against human CAKI1 cells after 48 hrs; type: functional; conditions: CAKI-1, 48 h
Summary of the method: (§2)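 NCI 60-cell screen. Cells were grown in RPMI 1640 with 5% FBS and 2 mM L-glutamine, then plated at 5,000–40,000 cells/well according to doubling time and preincubated for 24 h at 37 °C in 5% CO2. Compounds were dissolved in DMSO at 400× the top final concentration and tested at five 10-fold dilutions from 10−4 to 10−8 M for 48 h. Growth was read spectrophotometrically; GI50 is 50% net protein reduction.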

[3] = system: UACC-62; assay: Antiproliferative activity against human UACC62 cells after 48 hrs; type: functional; conditions: UACC-62, 48 h; summary of the method: as §1
[4] = system: UO-31; assay: Antiproliferative activity against human UO31 cells after 48 hrs; type: functional; conditions: UO-31, 48 h; summary of the method: as §1
[5] = system: SN12C; assay: Antiproliferative activity against human SN12C cells after 48 hrs; type: functional; summary of the method: as §2
[6] = system: SNB-19; assay: Antiproliferative activity against human SNB19 cells after 48 hrs; type: functional; conditions: SNB-19, 48 h; summary of the method: as §2
[7] = system: MDA-MB-231; assay: Antiproliferative activity against human MDA-MB-231 cells after 48 hrs; type: functional; conditions: MDA-MB-231, 48 h; summary of the method: as §2
[8] = system: MOLT-4; assay: Antiproliferative activity against human MOLT4 cells after 48 hrs; type: functional; conditions: MOLT-4, 48 h; summary of the method: as §2
[9] = system: HCT-15; assay: Antiproliferative activity against human HCT15 cells after 48 hrs; type: functional; conditions: Homo sapiens, HCT-15, 48 h; summary of the method: as §2
[10] = system: KM12; assay: Antiproliferative activity against human KM12 cells after 48 hrs; type: functional; conditions: Homo sapiens, KM12, 48 h; summary of the method: as §2
[11] = system: NCI-H460; assay: Antiproliferative activity against human NCI-H460 cells after 48 hrs; type: functional; conditions: NCI-H460, 48 h; summary of the method: as §2
[12] = Antiproliferative activity against human NCI-ADR-RES cells after 48 hrs; type: functional; summary of the method: as §2
[13] = system: SK-MEL-2; assay: Antiproliferative activity against human SKMEL2 cells after 48 hrs; type: functional; conditions: SK-MEL-2, 48 h; summary of the method: as §2
[14] = system: PC-3; assay: Antiproliferative activity against human PC3 cells after 48 hrs; type: functional; conditions: PC-3, 48 h; summary of the method: as §2
[15] = system: IGROV-1; assay: Antiproliferative activity against human IGROV1 cells after 48 hrs; type: functional; conditions: IGROV-1, 48 h; summary of the method: as §2
[16] = system: HOP-62; assay: Antiproliferative activity against human HOP62 cells after 48 hrs; type: functional; conditions: HOP-62, 48 h; summary of the method: as §2
[17] = Antiproliferative activity against human HL60(TB) cells after 48 hrs; type: functional, HL-60(TB); conditions: HL-60, 48 h
Summary of the method: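 NCI 60-line panel screen: cells grown in RPMI 1640 with 5% fetal bovine serum and 2 mM L-glutamine, plated at 5,000–40,000 cells/well by doubling time, and preincubated 24 h at 37 °C in 5% CO2. Drugs were solubilised in DMSO at 400-fold the final maximum and tested at five 10-fold dilutions from 10−4 to 10−8 M for 48 h. Net protein was read spectrophotometrically, and the concentration giving 50% reduction was reported as log10 GI50.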

[18] = system: LOX IMVI; assay: Antiproliferative activity against human LOXIMVI cells after 48 hrs; type: functional; summary of the method: as §2
[19] = system: A498; assay: Antiproliferative activity against human A498 cells after 48 hrs; type: functional; conditions: A498, 48 h; summary of the method: as §2
[20] = system: T47D; assay: Antiproliferative activity against human T47D cells after 48 hrs; type: functional; summary of the method: as §1
[21] = system: SK-OV-3; assay: Antiproliferative activity against human SKOV3 cells after 48 hrs; type: functional; conditions: SK-OV-3, 48 h; summary of the method: as §2
[22] = system: SK-MEL-28; assay: Antiproliferative activity against human SKMEL28 cells after 48 hrs; type: functional; conditions: SK-MEL-28, 48 h; summary of the method: as §2
[23] = system: DU-145; assay: Antiproliferative activity against human DU145 cells after 48 hrs; type: functional; conditions: DU-145, 48 h; summary of the method: as §2
[24] = system: UACC-257; assay: Antiproliferative activity against human UACC257 cells after 48 hrs; type: functional; conditions: UACC-257, 48 h; summary of the method: as §1
[25] = system: SF-295; assay: Antiproliferative activity against human SF295 cells after 48 hrs; type: functional; conditions: SF-295, 48 h; summary of the method: as §2
[26] = system: HT-29; assay: Antiproliferative activity against human HT29 cells after 48 hrs; type: functional; conditions: HT-29, 48 h; summary of the method: as §2
[27] = system: HOP-92; assay: Antiproliferative activity against human HOP92 cells after 48 hrs; type: functional; conditions: HOP-92, 48 h; summary of the method: as §2
[28] = system: M14; assay: Antiproliferative activity against human M14 cells after 48 hrs; type: functional; conditions: M14, 48 h; summary of the method: as §2
[29] = system: 786-0; assay: Antiproliferative activity against human 786-0 cells after 48 hrs; type: functional; conditions: 786-0, 48 h; summary of the method: as §2
[30] = system: NCI-H322M; assay: Antiproliferative activity against human NCI-H322M cells after 48 hrs; type: functional; summary of the method: as §2
[31] = read-out: Log LC50 (the source's name) (converted)

## CCCCCCCCCCCCCCN[C@H](C)[C@@H](O)c1ccccc1.Cl
[1]
  GI50: 1.86 µM
[1]; [31]
  CC50: 5.75 µM
[1]; read-out: Log TGI (converted)
  TGI: 3.31 µM
[2]
  GI50: 1.95 µM
[2]; [31]
  CC50: 5.75 µM
[2]; read-out: Log TGI (converted)
  TGI: 3.39 µM
[3]
  GI50: 1.82 µM
  LC50: 6.61 µM
[3]; read-out: Log TGI (converted)
  TGI: 3.47 µM
[4]
  GI50: 1.74 µM
  LC50: 5.89 µM
[4]; read-out: Log TGI (converted)
  TGI: 3.24 µM
[5]
  GI50: 1.78 µM
  LC50 (50% net cell kill): 6.76 µM
[5]; read-out: Log TGI (converted)
  TGI: 3.47 µM
[6]
  GI50: 1.74 µM
[6]; read-out: Log TGI (converted)
  TGI: 3.09 µM
[7]
  GI50: 1.74 µM
  LC50 (50% lethal concentration): 6.46 µM
[7]; read-out: Log TGI (converted)
  TGI: 3.39 µM
[8]
  GI50: 0.871 µM
  LC50: 4.9 µM
[8]; read-out: Log TGI (converted)
  TGI: 2.19 µM
[9]
  GI50: 1.82 µM
  LC50: 5.89 µM
[9]; read-out: Log TGI (converted)
  TGI: 3.24 µM
[10]
  GI50: 1.82 µM
[10]; [31]
  CC50: 5.62 µM
[10]; read-out: Log TGI (converted)
  TGI: 3.16 µM
[11]
  GI50: 1.78 µM
[11]; [31]
  CC50: 6.17 µM
[11]; read-out: Log TGI (converted)
  TGI: 3.31 µM
[12]
  GI50: 1.82 µM
[12]; read-out: Log TGI (converted)
  TGI: 3.55 µM
[13]
  GI50: 2 µM
  LC50: 8.13 µM
[13]; read-out: Log TGI (converted)
  TGI: 3.98 µM
[14]
  GI50: 1.86 µM
  LC50: 5.89 µM
[14]; read-out: Log TGI (converted)
  TGI: 3.31 µM
[15]
  GI50: 1.62 µM
  LC50: 5.75 µM
[15]; read-out: Log TGI (converted)
  TGI: 3.09 µM
[16]
  GI50: 1.86 µM
[16]; [31]
  CC50: 5.89 µM
[16]; read-out: Log TGI (converted)
  TGI: 3.31 µM
[17]
  GI50: 0.0871 µM
  LC50: 6.61 µM
[17]; read-out: Log TGI (converted)
  TGI: 2.51 µM
[18]
  GI50: 1.82 µM
  LC50: 5.89 µM
[18]; read-out: Log TGI (converted)
  TGI: 3.31 µM
[19]
  GI50: 3.16 µM
[19]; [31]
  CC50: 74.1 µM
[19]; read-out: Log TGI (converted)
  TGI: 6.46 µM
[20]
  GI50: 2.29 µM
[20]; [31]
  CC50: 7.76 µM
[20]; read-out: Log TGI (converted)
  TGI: 4.17 µM
[21]
  GI50: 2.34 µM
[21]; [31]
  CC50: 9.77 µM
[21]; read-out: Log TGI (converted)
  TGI: 4.79 µM
[22]
  GI50: 1.86 µM
  LC50: 5.75 µM
[22]; read-out: Log TGI (converted)
  TGI: 3.24 µM
[23]
  GI50: 1.48 µM
[23]; [31]
  CC50: 5.25 µM
[23]; read-out: Log TGI (converted)
  TGI: 2.82 µM
[24]
  GI50: 1.66 µM
[24]; [31]
  CC50: 6.46 µM
[24]; read-out: Log TGI (converted)
  TGI: 3.31 µM
[25]
  GI50: 1.82 µM
  LC50: 6.17 µM
[25]; read-out: Log TGI (converted)
  TGI: 3.39 µM
[26]
  GI50: 1.78 µM
  LC50: 5.75 µM
[26]; read-out: Log TGI (converted)
  TGI: 3.24 µM
[27]
  GI50: 1.55 µM
  LC50: 5.89 µM
[27]; read-out: Log TGI (converted)
  TGI: 3.02 µM
[28]
  GI50: 1.86 µM
  LC50: 6.17 µM
[28]; read-out: Log TGI (converted)
  TGI: 3.39 µM
[29]
  GI50: 1.74 µM
[29]; [31]
  CC50: 5.75 µM
[29]; read-out: Log TGI (converted)
  TGI: 3.16 µM
[30]
  GI50: 1.91 µM
[30]; [31]
  CC50: 5.89 µM
[30]; read-out: Log TGI (converted)
  TGI: 3.31 µM
